Measured values published in ChEMBL document CHEMBL1147088, “Small molecule obatoclax (GX15-070) antagonizes MCL-1 and overcomes MCL-1-mediated resistance to apoptosis” (Proc Natl Acad Sci U S A, 2007).
The source made the active and inactive calls. The calls are words filed in the database; no cut-off is given here.

Key:
[1] = biological target: Apoptosis regulator Bcl-2 (Homo sapiens, UniProt P10415); test: Binding affinity to BCL2
KB [2] = test: Depletion of cytochrome c in mitochondria of human KB cells at 2.0 uM; format: functional, cell-based
In short: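 Mitochondria isolated from KB cells were incubated 30 min at 37°C with DMSO or compound, then reisolated. Mitochondrial pellet and post-mitochondrial supernatant were analysed by SDS/PAGE and cytochrome c immunoblot, with actin and a control protein as loading controls.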

KB [3] = test: Cytotoxicity in human KB cells overexpressing BCL2 at 0.1 uM; format: functional, cell-based
Eu-Myc [4] = test: Induction of apoptosis in mouse Eu-Myc cells overexpressing MCL1 assessed as inhibition of colony formation at 1 uM; format: functional, cell-based
KB [5] = test: Cytotoxicity against BCL2 overexpressing human KB cells transfected with luciferase siRNA assessed as annexin 5 uptake at 0.5 uM after 72 hrs by flow cytometry; format: functional
KB [6] = test: Cytotoxicity in human siRNA-mediated-MCL1-kncok down KB cells overexpressing BCL2 at 0.5 uM; format: functional, cell-based
KB [7] = test: Cytotoxicity against BCL2 overexpressing human KB cells transfected with luciferase siRNA assessed as propidium iodide uptake at 0.5 uM after 72 hrs by flow cytometry; format: functional
KB [8] = test: Cytotoxicity in human KB cells overexpressing BCL2 at 0.5 uM; format: functional, cell-based
Eu-Myc [9] = test: Induction of apoptosis in mouse Eu-Myc cells overexpressing A1 assessed as inhibition of colony formation at 1 uM; format: functional, cell-based
KB [10] = test: Cytotoxicity against BCL2 overexpressing human KB cells transfected with MCL1 siRNA assessed as propidium iodide uptake at 0.5 uM after 72 hrs by flow cytometry; format: functional
KB [11] = test: Cytotoxicity against BCL2 overexpressing human KB cells transfected with MCL1 siRNA assessed as annexin 5 reactivity at 0.5 uM after 72 hrs by flow cytometry; format: functional
Eu-Myc [12] = test: Induction of apoptosis in mouse Eu-Myc cells overexpressing BCL2 assessed as inhibition of colony formation at 1 uM; format: functional, cell-based
[13] = Cytotoxicity against mouse B16-F1 cells transfected with MCL1 siRNA assessed as assessed as annexin 5 uptake at 100 nM after 24 hrs by flow cytometry; format: functional
[14] = Cytotoxicity against mouse B16-F1 cells transfected with luciferase siRNA assessed as assessed as annexin 5 uptake at 100 nM after 24 hrs by flow cytometry; format: functional

Chain of Apoptosis regulator Bcl-2 (P10415 whole entry): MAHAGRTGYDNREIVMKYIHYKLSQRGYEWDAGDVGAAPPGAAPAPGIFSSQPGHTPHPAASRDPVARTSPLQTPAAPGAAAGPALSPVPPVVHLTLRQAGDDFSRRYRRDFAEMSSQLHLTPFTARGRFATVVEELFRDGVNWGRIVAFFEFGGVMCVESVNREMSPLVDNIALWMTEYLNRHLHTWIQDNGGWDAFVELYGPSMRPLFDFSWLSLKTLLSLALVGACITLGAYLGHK

**Q.** With `O=C(O[C@H]1Cc2c(O)cc(O)cc2OC1c1cc(O)c(=O)c2c(O)c(O)cc([C@H]3Oc4cc(O)cc(O)c4C[C@H]3O)c2c1)c1cc(O)c(O)c(O)c1` (some centres not stated) as the compound, how does the Ki [1] read?
**A.** 1.23 µM

**Q.** With `COC(=O)NC(CCSC)C(=O)Oc1ccc(Nc2nc3c(s2)C(=O)c2ccccc2C3=O)cc1` (configuration not stated) as the compound, how does the Ki [1] read?
**A.** 1.29 µM

**Q.** For `CC[C@H](C)[C@H](NC(=O)[C@H](CC(N)=O)NC(=O)[C@H](CCCNC(=N)N)NC(=O)[C@@H](NC(=O)[C@@H](NC(=O)[C@H](CC(=O)O)NC(=O)[C@@H](N)CCC(=O)O)[C@@H](C)CC)[C@@H](C)CC)C(=O)N[C@@H](C)C(=O)N[C@@H](CCCNC(=N)N)C(=O)N[C@@H](Cc1cnc[nH]1)C(=O)N[C@@H](CC(C)C)C(=O)N[C@@H](C)C(=O)N[C@@H](CCC(N)=O)C(=O)N[C@H](C(=O)NCC(=O)N[C@@H](CC(=O)O)C(=O)N[C@@H](CO)C(=O)N[C@@H](CCSC)C(=O)N[C@@H](CC(=O)O)C(=O)N[C@@H](CCCNC(=N)N)C(=O)O)C(C)C`, which Activity (KB [2]) is on record?
**A.** Active

**Q.** Which Ki [1] does the source give for `Oc1cc(O)c2c(c1)O[C@H](c1ccc(O)c(O)c1)[C@H](O)C2` [(-)-EPICATECHIN] here?
**A.** > 100 µM

**Q.** Which results are given for `CN(C)CC[C@H](CSc1ccccc1)Nc1ccc(S(=O)(=O)NC(=O)c2ccc(N3CCN(Cc4ccccc4-c4ccc(Cl)cc4)CC3)cc2)cc1[N+](=O)[O-]` [ABT 737]?
**A.** Activity (KB [3]): inactive; Activity (Eu-Myc [4]): inactive; Activity (KB [5]): 8%; Activity (KB [6]): Active; Activity (KB [7]): 9%; Activity (KB [8]): inactive; Activity (Eu-Myc [9]): inactive; Activity (KB [10]): 72%; Activity (KB [11]): 58%; Activity (Eu-Myc [12]): Active

**Q.** With `CCCC[C@H]1C(=O)O[C@H](C)[C@H](NC(=O)c2cccc(NC=O)c2O)C(=O)O[C@@H](C)[C@@H]1OC(=O)CC(C)C` [ANTIMYCIN A3] as the compound, how does the Ki [1] read?
**A.** 0.832 µM

**Q.** With `CC(C)C[C@H](NC(=O)[C@H](Cc1ccccc1)NC(=O)c1cnccn1)B(O)O` [BORTEZOMIB] as the compound, how does the Activity [13] read?
**A.** 42%

**Q.** What about the Activity [14] of the same compound?
**A.** 14%
